# Xi reactivation: activators of X-chromosome reactivation in mouse fibroblasts; XiGFP mouse fibroblasts, % GFP-positive cells imaging, 3 d; cells co-treated with 5-aza-dC sensitizer; scaled so ellipticine positive control = 100%; activation, % at 7.58 µM; 0.055% of 360,000 active; AID 743238;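 active = mean normalized replicate activation at least 10% and every replicate at or above 10%; inconclusive = only one of the two criteria met; inactive = mean below 10% and not all replicates reach 10%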;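 also: 0% = median of on-plate neutral control wells and 100% = ellipticine 6 µM median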
#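 Schedule: 3 d treatment, 15 min room-temperature fixation; system: 68-5-11 XiGFP fibroblast line; buffer or medium: DMEM plus 5-aza-dC sensitizer; control set: ellipticine 6 µM positive control; compound: one concentration, pinned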
# DENV2 CPE: inhibitors of DENV2 cytopathic effect | DENV2-infected cells, cytopathic effect rescue, plate reader | 1.7% of 350,000 active | CPE inhibition, % at 9.99 µM; in the data active = CPE inhibition above about 20%, passing the limit was not always enough; inconclusive = no clear call, values can overlap the other calls; tested in BHK-21 cells;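 also: 0% = median of neutral control wells and 100% = median of positive control wells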
# S100A4 MyoIIA: inhibitors of human S100A4 binding to myosin IIA peptide; 0.14% of 360,000 active; S100A4/TAMRA-MyoIIA peptide fluorescence polarization; inhibition, % at 10.7 µM;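 active = mean inhibition of at least 70% across replicates, with every replicate also reaching that level; inconclusive = mean inhibition reaches 70% but some replicates fall short; inactive = mean inhibition below 70%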
# Target sequence (P26447 whole entry, looked up): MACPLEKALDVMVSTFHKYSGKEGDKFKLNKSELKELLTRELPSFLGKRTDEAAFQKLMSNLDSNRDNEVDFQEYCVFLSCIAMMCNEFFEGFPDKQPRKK
#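 Test system: S100A4 monomer protein. Medium: HEPES buffer with Ca2+, pH 7.2. Reagent: fluorescent myosin IIA peptide, 5 nM. Compound dosing: single-point compound testing. Timing: 5 min between mix addition and reading. Benchmarks: DMSO neutral and TFP positive wells.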
# E-selectin induc: E-selectin induction on HUVECs. P16581. HUVEC E-selectin immunofluorescence imaging; normalized: neutral wells 0, TNF-alpha wells 100. activation, % at 7.58 µM. 0.37% of 260,000 active;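 active = mean E-selectin-positive cell signal at least 10% of the positive control, reached in at least 60% of replicates, without over 20% cell loss; inconclusive = no rule given, readout overlaps actives, possibly toxicity-flagged; inactive = the rest, including those meeting only one limit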
#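 Read-out basis: % PE-positive cells; Test system: HUVEC primary endothelial cells; Technique: immunofluorescence imaging; Dosing: single-point compound dose.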
# Numbers without * were called inactive; ? = inconclusive; nt = not tested or not shown; + = active, no number; ! = repeats disagree. The list is not random: actives were taken first. Their share in the collection is about 2%.
SMILES,Xi reactivation,DENV2 CPE,S100A4 MyoIIA,E-selectin induc
COc1ccc2c3c([nH]c2c1)[C@@H](CO)N(C(=O)CN1CCOCC1)CC31CCN(Cc2ccccc2)CC1,0,-9,8,0
COC(=O)c1c(-c2ccc(OC)cc2)oc2ccccc12,0,nt,-6,1
Cc1nc2ccccc2c2oc(C(=O)NCCN3CCN(C)CC3)cc12,0,22*,-1,nt
CC(C)C1Cc2ccccc2-c2[nH]c(=S)[nH]c(=O)c21 (stereo not drawn),0,72*,-2,10
O=C1Cc2cc(O)ccc2O1,0,1,0,0
CS(=O)(=O)Nc1ccc(C(=O)Nc2ccccc2Sc2ccccc2)cc1,1,nt,nt,nt
C/C=C/c1ccc([C@H]2[C@@H](CO)N(CC3CCOCC3)C23CN(C(=O)COC)C3)cc1,0,3,-3,0
COc1cccc(S(=O)(=O)N[C@@H]2C=C[C@@H](CC(=O)NCc3ccc(F)cc3)O[C@H]2CO)c1,0,-2,6,0
Cc1ccnc(NC(=O)C(Cc2ccccc2)NC(=O)c2ccccc2)c1 (stereo not drawn),0,38*,2,1
COc1ccc(S(=O)(=O)N(C)C[C@H]2Oc3ccc(NC(=O)Nc4ccc5c(c4)OCO5)cc3CC(=O)N([C@@H](C)CO)C[C@H]2C)cc1,0,0,3,79*
CN(C(=O)c1ccc(NC(=O)Cc2ccc(NC(=O)C3CCN(C(=O)C4CCCCC4)CC3)cc2)cc1)C1CCCC1,0,86*,13,0
O=S(=O)(N[C@@H]1CC[C@@H](CCn2cc(-c3ccccn3)nn2)O[C@H]1CO)c1cccc(Cl)c1,-1,37*,11,0
O=C1CSc2ccc(C(=O)NCC(c3ccco3)N3CCCCC3)cc2N1 (stereo not drawn),0,-1,-6,4
COc1cccc2c1C(=O)c1c(O)c3c(c(O)c1C2=O)CC(O)(C(=O)CO)CC3OC1CC(N(C)C)C(O)C(C)O1 (stereo not drawn),3,-3,+,nt
CCC(C)[C@H](NC(=O)[C@@H]1Cc2ccccc2CN1)C(=O)NCc1ccc(OC)cc1 (stereo partly drawn),nt,?,-1,nt
CC(=O)N1CCCCN2[C@@H](CO)[C@@H](c3ccc(C#Cc4ccccc4F)cc3)[C@@H]2C1,0,59*,5,1
COc1ccc(OC)c(NC(=O)Cn2cc(C=O)c3ccccc32)c1,0,-3,34,nt
Cc1ccc(S(=O)(=O)N(C)C[C@H]2Oc3ccc(NC(=O)Nc4ccc(C(F)(F)F)cc4)cc3C(=O)N([C@H](C)CO)C[C@@H]2C)cc1,-1,37*,2,1
C[C@@H]1CN([C@H](C)CO)C(=O)Cc2cc(NC(=O)Nc3ccc4c(c3)OCO4)ccc2O[C@H]1CN(C)Cc1ccc(Cl)c(Cl)c1,0,-3,13,300*
CSCc1cc(C(=O)NC2CC2)c(N)s1,0,-5,74*,0
Cc1ccc(C(=O)NCCc2cc3ccc(C)c(C)c3[nH]c2=O)cc1[N+](=O)[O-],0,50*,0,nt
OC[C@H]1[C@@H](c2ccc(C#CC3(O)CCCC3)cc2)[C@@H]2CN(Cc3ccccc3F)CCCCN12,0,41*,0,0
COc1ccc(NC(=O)Nc2ccc3c(c2)C(=O)N([C@H](C)CO)C[C@H](C)[C@H](CN(C)C(=O)NC(C)C)OCCCC[C@H](C)O3)cc1,0,33*,11,nt
Cc1ccc(SC2=C(Sc3ccc(C)cc3)C(=O)c3ccccc3C2=O)cc1,0,-1,-1,5
Cc1ccc(SCC(=O)OC(C)C(=O)NCc2ccccc2)cc1 (stereo not drawn),0,64*,-6,2
SMILES,Xi reactivation,DENV2 CPE,S100A4 MyoIIA,E-selectin induc
Cc1cc(C)c(NC(=O)CS(=O)CC(=O)N2CCN(c3cccc(C)c3C)CC2)c(C)c1 (stereo not drawn),0,7,-2,nt
COC(=O)[C@@H](NC(=O)c1ccccc1)[C@@H](C)O,0,4,-1,0
COc1ccc(S(=O)(=O)Nc2ccc3c(c2)CC(=O)N([C@H](C)CO)C[C@H](C)[C@H](CN(C)S(=O)(=O)c2ccc(Cl)cc2)O3)cc1,-1,-10,-2,0
O=C(Nc1nc(-c2ccc(-c3ccccc3)cc2)cs1)C1=COCCO1,0,nt,nt,nt
Cc1ccc(S(=O)(=O)N(C)C[C@H]2Oc3ccc(NC(=O)CCCN(C)C)cc3CC(=O)N([C@@H](C)CO)C[C@H]2C)cc1,0,43*,-3,0
O=C(CSc1nnnn1C1CCCC1)NCCc1ccccc1,0,1,-19,3
CC(C)CC#Cc1ccc2c(c1)O[C@@H](CN(C)C)[C@@H](C)CN([C@@H](C)CO)S2(=O)=O,0,27*,16,0
Cc1ccc(S(=O)(=O)Nc2ccc3c(c2)C(=O)N([C@@H](C)CO)C[C@@H](C)[C@@H](CN(C)C(=O)CCC(F)(F)F)OCCCC[C@H](C)O3)cc1,0,-5,-4,nt
COc1ccc2[nH]c(=O)c(CN(c3ccccc3)S(=O)(=O)c3ccccc3)cc2c1,0,1,-7,86*
O=C(Nc1cccc(F)c1)N1CCCCN2[C@H](C1)[C@H](c1ccc(C#Cc3cccnc3)cc1)[C@@H]2CO,0,7,1,0
Cc1noc(C)c1NC(=O)Nc1ccc2c(c1)CC(=O)N([C@H](C)CO)C[C@H](C)[C@H](CN(C)C(=O)Nc1ccccc1)O2,2,20*,2,0
C[C@H]1CN([C@@H](C)CO)C(=O)Cc2cc(NC(=O)Cn3cnnn3)ccc2O[C@@H]1CN(C)Cc1ccc(Oc2ccccc2)cc1,0,0,5,-4
CCn1c2ccccc2c2cc(NC(=O)COC(=O)c3cc(OC)c(OC)cc3OC)ccc21,0,41*,-1,nt
FC(F)(F)c1nnc2c(Sc3ccccn3)nc3ccccc3n12,nt,nt,nt,10
CC1(C)CC[C@]2(C(=O)O)CC[C@]3(C)C(=CC[C@@H]4[C@@]5(C)CC[C@H](O[C@@H]6O[C@H](C(=O)O)[C@@H](O)[C@H](O[C@@H]7OC[C@H](O)[C@H](O)[C@H]7O)[C@H]6O)C(C)(C)[C@@H]5CC[C@]43C)[C@@H]2C1,0,-2,-6,2
C[C@@H]1CN([C@@H](C)CO)C(=O)c2cc(NS(=O)(=O)c3cccs3)ccc2O[C@@H](C)CCCCO[C@@H]1CN(C)Cc1ccc2c(c1)OCO2,0,-19,nt,0
O=C(C[C@H]1CC[C@H](NC(=O)C2CCC2)[C@H](CO)O1)NCc1ccncc1,0,2,-6,0
Cc1ccc(NC(=O)NCCN2CCCCC2)cc1,0,0,-42,nt
CC1(C)COC(c2ccc(F)c([N+](=O)[O-])c2)=N1,0,34*,-2,nt

# Source: PubChem BioAssay (Broad Institute)
